Source: ChEMBL document CHEMBL1154810, “Synthesis, characterization and biocidal activity of new organotin complexes of 2-(3-oxocyclohex-1-enyl)benzoic acid” (Eur J Med Chem, 2010)
Values after ≈ are worked out from the molar mass of the structure shown.

Test system: Candida albicans
Experiment: Antimicrobial activity against Candida albicans ATCC 18804 after 48 hrs
Assay type: functional
Details: ATCC 18804, 48 h
Summary of the method: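 Broth microdilution MIC per NCCLS M27-A in RPMI 1640. Yeasts were pre-grown on Sabouraud medium, 24 h for C. albicans and 48 h for C. neoformans. Compound solution was added to wells, then incubated 37 °C for 48 h. Ketoconazol was the positive control and DMSO 1 and 2% in RPMI the negative controls. Triplicate runs. MIC was the lowest concentration giving an optically clear well, judged visually against the drug-free growth control.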

Row | Compound | MIC [µM]
1 | CC(=O)N1CCN(c2ccc(OCC3COC(Cn4ccnc4)(c4ccc(Cl)cc4Cl)O3)cc2)CC1 (configuration not stated) [KETOCONAZOLE] | 0.24 (≈ 0.128 µg/mL)

Test system: HEK293
Experiment: Cytotoxicity against HEK293 cells after 24 hrs by MTT assay
Assay type: cell-based, Homo sapiens
Details: not given

Row | Compound | IC50 [nM]
2 | CHLOROTRIMETHYLSTANNANE | 8
3 | CHLOROTRIPHENYLSTANNANE | 10
4 | DIBUTYLDICHLOROSTANNANE | 30
5 | DICHLORODIMETHYLSTANNANE | 10
6 | DICHLORODIPHENYLSTANNANE | 50
7 | TRIBUTYLCHLOROSTANNANE | 40
